High-throughput results (PubChem)
KSHV LANA nucl: inhibitors of KSHV LANA-nucleosome binding, primary screen, biochemical, fluorescence polarization, FITC-LANA1-23, chicken nucleosomes; z-score (no concentration beside the values); FITC-LANA1-23 / chicken nucleosome fluorescence polarization; hits give low values; 51,000 compounds, 0.3% hits; AID 720717, 2013;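 active = both repeat wells score below -2 in polarization z-score versus plate sample wells, excluding overly bright wells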
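Test system: purified chicken nucleosomes with FITC-labelled LANA N-terminal peptide (1-23); Input: 240 nM purified chicken nucleosomes (480 nM peptide binding sites), final; Medium: TEN-BT buffer, pH 7.5; Timing: 10–45 min, room temperature; Technique: fluorescence polarization, 480 nm excitation, 535 nm parallel and perpendicular emission; Replication: duplicates.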
Ab BasE inh: BasE siderophore enzyme inhibitors, primary screen, biochemical, Acinetobacter baumannii ATCC 17978, fluorescence polarization. purified BasE, fluorescence polarization binding displacement. 84,000 compounds, 0.1% hits. inhibition, % (no concentration beside the values); in the data active = inhibition above about 25%, passing the limit was not always enough
Large screens that a line does not name were inactive; ! = not active in a repeat. Hits are enriched below; roughly 0.3% of the tested compounds scored in any of these assays.

NC(=O)CN1/C(=C(/O)c2ccccc2)C(=O)c2ccccc2S1(=O)=O	none
COc1ccc(CCn2c(=O)c3cccnc3n(CC(=O)NCc3ccc(C)cc3)c2=O)cc1OC	none
O=C1c2ccccc2-c2n[nH]c3cccc1c23	KSHV LANA nucl -1.98!
O=c1[nH]c(CN2CCSc3ccccc32)nc2ccccc12	none (no result: KSHV LANA nucl)
CCC1(C)NC(=O)N(/N=C/c2cc(C)n(CC(C)C)c2C)C1=O (configuration not stated)	none (no result: KSHV LANA nucl)
CN(CC(=O)NC1CC1)c1ccccc1	none (no result: KSHV LANA nucl)
CCC(Oc1ccccc1)C(=O)N(C)C (configuration not stated)	none
NCCc1nc(-c2ccccc2)no1	none
CC(=O)OCCNc1cc(Cl)c2noc3c2c1C(=O)c1ccccc1-3	KSHV LANA nucl -3.71
Cc1onc(-c2c(F)cccc2Cl)c1C(=O)NC1C2CC3CC(C2)CC1C3 (configuration not stated)	none
COc1cc(/C=N/NC(=O)c2cc(C3CC3)[nH]n2)ccc1O	Ab BasE inh 49.2
Cc1ccc(C23CCC(=O)N2C(C(=O)NC2CC2)CS3)cc1 (configuration not stated)	none (no result: KSHV LANA nucl)
N#C/C(=C\c1ccc(-c2ccccc2)o1)c1ccccc1	none
OCCN(CCO)c1nc(N2CCCCC2)c2nc(N(CCO)CCO)nc(N3CCCCC3)c2n1	KSHV LANA nucl -2.3!, Ab BasE inh 36.5!
O=C(O)c1cnn(-c2ccccc2)c1-n1cccc1CNCc1ccc(Cl)cc1	none (no result: KSHV LANA nucl)
O=C1C(c2ccc(I)cc2)=C(O)c2ccccc21	none (no result: KSHV LANA nucl)
CCOC(=O)c1sc(N2N=C(C)/C(=C\c3ccco3)C2=O)nc1C	none (no result: KSHV LANA nucl)
Cc1ccn2c(C(=O)O)c(C)nc2c1	none (no result: Ab BasE inh)
COC(=O)c1sc2nc3c(c(C(F)(F)F)c2c1N)CN(C(C)=O)CC3	KSHV LANA nucl -8.08
O=C(c1ccccc1)N(Cc1nc(-c2ccccc2)no1)C1CCCCC1	none
OCCNCc1[nH]c2ccccc2c1Cl	none
COc1ccc(C(=O)CC2=NC(C)(C)CO2)cc1	none
COc1ccc(-c2csc(/C(C#N)=C(\O)CSc3nnc(-c4ccccc4F)n3C3CC3)n2)cc1OC	none (no result: KSHV LANA nucl)
CC(O)c1nc2ccccc2n1C(F)F (configuration not stated)	none (no result: KSHV LANA nucl)
O=C(COc1ccc(Cl)cc1)Nc1c(-c2ccccc2)nc2sccn12	none (no result: KSHV LANA nucl)
Cc1cc(-c2nnc(SCC(=O)c3cc4ccccc4oc3=O)o2)no1	none
CC1CCCCC1NC(=O)COC(=O)c1ccc(Cl)c(S(N)(=O)=O)c1 (configuration not stated)	none (no result: KSHV LANA nucl)
O=C(O)c1ccccc1C1=Nc2ccc(O)cc2Oc2cc(O)ccc21	KSHV LANA nucl -6.08
CN1C/C(=N\S(=O)(=O)c2ccccc2)N(C)C1=O	none
COC(=O)C1=C(N)Oc2cc(C)[nH]c(=O)c2C1c1ccccc1OC (configuration not stated)	Ab BasE inh 43.1
O=C(CSc1nnnn1C1CC1)N(Cc1ccccc1)Cc1ccccc1	none (no result: KSHV LANA nucl)
CC(=O)Nc1ccc2oc(C)nc2c1	Ab BasE inh 36.6
CCn1c(=O)cc(OCC(=O)Nc2cccnc2)c2ccccc21	Ab BasE inh 25.4
CCNCC(=O)Nc1ccc2c(c1)OCCO2	none (no result: KSHV LANA nucl)
Cc1nc2ccn(Cc3cccnc3)c(=O)c2cc1C(=O)NCCCc1ccco1	KSHV LANA nucl -2.12
N#Cc1c(NCc2ccccc2)ncc2c1Nc1ccccc1C2	KSHV LANA nucl -3.26
N#CC(C#N)=C(N)/C(C#N)=C\c1ccc(-c2ccccc2)o1	none
COC(=O)c1sc2nc(-c3ccco3)cc(C(F)(F)F)c2c1N	none
CCOc1ccc(C(=O)Nc2nc3cc4c(cc3s2)OCO4)cc1	KSHV LANA nucl -2.24
CSc1scc2c1C(=O)CC(C)(C)C2	none (no result: KSHV LANA nucl)
COC(=O)C1=CO[C@@H](C)[C@@H]2CN3CCc4c([nH]c5ccccc45)C3C[C@H]12 (some centres not stated)	none
N#C/C(=C\C=C\c1ccco1)C(N)=S	Ab BasE inh 33.2
CCN(CC)c1ccc(C(F)(F)F)cn1	none
Cc1ccc(NC(=O)c2cc3c(=O)n(Cc4ccco4)ccc3nc2C)cc1	none
CC(=O)N1CCC(C(=O)c2c(C)c(C)c(C)c(C)c2C)CC1	none (no result: Ab BasE inh)
CCS(=O)c1ccccc1C(=O)OC(C)C(=O)Nc1ncc(Cl)cc1Cl (configuration not stated)	none (no result: KSHV LANA nucl)
Cc1ccc(C)n1-c1cc(Cl)ccc1N1CCCCC1	none (no result: KSHV LANA nucl)
S=c1nc[nH]c2ccccc12	none (no result: KSHV LANA nucl)
CC(Sc1nncn1C)C(=O)N(C)c1ccccc1 (configuration not stated)	none (no result: KSHV LANA nucl)
C1CCCN(c2nc3nonc3nc2N2CCCCCC2)CC1	none
CSc1scc2c1C(=O)/C(=C/N(C)C)CC2	Ab BasE inh 36.0
COc1ccc(-c2cc(C(=O)N3CCOCC3)c3c(-c4ccc(Cl)cc4)[nH]nc3n2)cc1	none
CC(C)c1nc(NCc2ccccc2)c(C#N)c2c1CCCC2	none
CCCCNC(=O)c1ccc2c(c1)NC(=O)C(C)N2 (configuration not stated)	KSHV LANA nucl -3.16
O=c1[nH]c2ccccc2nc1C(F)(F)C(F)(F)C(F)(F)C(F)F	none
C/C(=C\C(=O)c1cccnc1)Nc1ccccc1O	Ab BasE inh 29.6
